The source made the active and inactive calls. The calls are words filed in the database; no cut-off is given here.
Columns and labels:
Escherichia coli [1] = assay: Antibacterial activity against Escherichia coli ATCC 25922 assessed as growth inhibition after 24 hrs; type: functional
In short: (§1)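 Log-phase bacteria adjusted to OD600 0.001 in nutrient broth. Peptide dilutions in 20 mM Tris–HCl pH 7.4 were added; buffer alone served as control. Incubation was 37 °C for 24 h. % inhibition was calculated from the OD600 change (24 h minus time zero) relative to the control change. MIC was the concentration giving >90% growth inhibition.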

[2] = (§2) Antibacterial activity against Vibrio cholerae non-O1 non-O139 assessed as growth inhibition after 24 hrs; type: functional; settings: for MIC90: Vibrio cholerae, non-O139, 24 h
Staphylococcus aureus = assay: Antibacterial activity against Staphylococcus aureus ATCC 25923 assessed as growth inhibition after 24 hrs; type: functional; settings: for MIC90: Staphylococcus aureus, ATCC 25923, 24 h; in short: as §1
[3] = tested on: Staphylococcus epidermidis; assay: Antibacterial activity against Staphylococcus epidermidis ATCC 12228 assessed as growth inhibition after 24 hrs; type: functional; settings: for MIC90: Staphylococcus epidermidis, ATCC 12228, 24 h; in short: as §1
Pseudomonas aeruginosa = assay: Antibacterial activity against Pseudomonas aeruginosa ATCC 27853 assessed as growth inhibition after 24 hrs; type: functional; in short: as §1
Salmonella typhi [4] = assay: Antibacterial activity against Salmonella typhi DMST 22842 assessed as growth inhibition after 24 hrs; type: functional, Salmonella enterica subsp. enterica serovar Typhi; settings: for MIC90: Salmonella enterica, DMST 22842, 24 h
[5] = Therapeutic index, ratio of MHC for human RBC to MIC for Salmonella typhi DMST 22842; settings: human red blood cells (RBC), read-out: TI
In short: (§3)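 Index was calculated as MHC/MIC. MHC was the lowest peptide concentration producing 5% hemolysis of human red blood cells. MIC was the concentration giving >90% inhibition of bacterial growth (OD600) after 24 h at 37 °C in nutrient broth, with bacteria starting at OD600 0.001.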

[6] = tested on: Staphylococcus epidermidis; assay: Bactericidal activity against Staphylococcus epidermidis ATCC 12228 assessed as reduction in CFU at 23 ug/mL after 48 hrs; type: functional; parameters: scale not given: the % may be the effect or the level left
In short: (§4)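 After the 24 h, 37 °C broth-microdilution exposure (log-phase inoculum at OD600 0.001, peptide in 20 mM Tris–HCl pH 7.4), 5 μL from each well was plated on agar and incubated at 37 °C for 48 h. 100% bactericidal concentration was the concentration giving a 99.9% CFU reduction from the starting inoculum.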

Escherichia coli [7] = assay: Antibacterial activity against Escherichia coli ATCC 25922 assessed as appearance of blebs on cell surface at 10 X MIC after 1 min by SEM analysis; type: functional, organism-based
In short: (§5)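 Bacterial suspension at OD600 0.1 was exposed to peptide at 10× MIC for 1 min and 60 min. The negative control was 20 mM Tris–HCl buffer. Cell morphology was then examined by scanning electron microscopy.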

Escherichia coli [8] = assay: Bactericidal activity against Escherichia coli ATCC 25922 assessed as reduction in CFU at 11 ug/mL after 48 hrs; type: functional; parameters: scale not given: the % may be the effect or the level left; in short: as §4
[9] = Therapeutic index, ratio of MHC for human RBC to MIC for Vibrio cholerae non-O1 non-O139; settings: human red blood cells (RBC), read-out: TI; in short: as §3
[10] = Hemolytic activity in human RBC at 1 to 91 ug/ml; type: ADME, cell-based; settings: erythrocyte
In short: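 Human red blood cells were exposed to peptide. Minimal hemolytic concentration was taken as the lowest peptide concentration producing 5% hemolysis.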

[11] = Therapeutic index, ratio of MHC for human RBC to MIC for Pseudomonas aeruginosa ATCC 27853; settings: human red blood cells (RBC), read-out: TI; in short: as §3
[12] = Therapeutic index, ratio of MHC for human RBC to MIC for Escherichia coli ATCC 25922; settings: human red blood cells (RBC), read-out: TI; in short: as §3
[13] = Therapeutic index, ratio of MHC for human RBC to MIC for Staphylococcus aureus ATCC 25923; settings: human red blood cells (RBC), read-out: TI; in short: as §3
[14] = Therapeutic index, ratio of MHC for human RBC to MIC for Staphylococcus epidermidis ATCC 12228; settings: human red blood cells (RBC), read-out: TI; in short: as §3
RAW264.7 = assay: Cytotoxicity against mouse RAW264.7 cells assessed as cell viability at 1 to 91 ug/ml after 48 hrs by MTT assay; type: cell-based; settings: raw264.7, 48 h
In short: (§6)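 Monolayer cell viability was read by MTT. Results are given as mean ± SEM (n = 8). Significance was tested by one-way ANOVA with Scheffe's multiple range test (p < 0.05).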

Vero = assay: Cytotoxicity against african green monkey Vero cells assessed as cell viability at 1 to 91 ug/ml after 48 hrs by MTT assay; type: cell-based; settings: chlorocebus sabaeus; in short: as §6
Vibrio cholerae non-O1 = assay: as §2; type: functional
Salmonella typhi [15] = assay: Bactericidal activity against Salmonella typhi DMST 22842 assessed as reduction in CFU at 23 ug/mL after 48 hrs; type: functional, Salmonella enterica subsp. enterica serovar Typhi; parameters: scale not given: the % may be the effect or the level left
In short: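 Bacteria at OD600 0.001 in nutrient broth were exposed to peptide in 20 mM Tris–HCl (pH 7.4) at 37 °C for 24 h. A sample from each well was then plated on agar and incubated at 37 °C for 48 h. Bactericidal activity was taken as a 99.9% CFU reduction versus the starting inoculum.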

[16] = tested on: Staphylococcus epidermidis; assay: Antibacterial activity against Staphylococcus epidermidis ATCC 12228 assessed as appearance of rough and wavy cell morphology at 10 X MIC after 1 min by SEM analysis; type: functional, organism-based; in short: as §5
Salmonella typhi [17] = assay: Antibacterial activity against Salmonella typhi DMST 22842 assessed as appearance of rough and wavy cell morphology at 10 X MIC after 1 min by SEM analysis; type: functional, organism-based; settings: Salmonella enterica subsp. enterica serovar Typhi
In short: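 Bacterial suspension (OD600 0.1) was incubated with peptide at 10×MIC for 1 and 60 min, with 20 mM Tris–HCl buffer as negative control. Cell morphology was examined by scanning electron microscopy.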

Escherichia coli [18] = assay: Bactericidal activity against Escherichia coli ATCC 25922 assessed as reduction in CFU at 46 ug/mL after 48 hrs; type: functional; parameters: scale not given: the % may be the effect or the level left; in short: as §4
[19] = Escherichia coli, ATCC 25922, 24 h
[20] = Pseudomonas aeruginosa, ATCC 27853, 24 h

Substance | growth inhibition (GI) (Escherichia coli [1]) | MIC90 (Escherichia coli [1]; [19]) | MIC90 [2] | growth inhibition (GI) (Staphylococcus aureus) | MIC90 (Staphylococcus aureus) | growth inhibition (GI) [3] | MIC90 [3] | MIC90 (Pseudomonas aeruginosa; [20]) | growth inhibition (GI) (Salmonella typhi [4]) | MIC90 (Salmonella typhi [4]) | selectivity ratio [5] | Activity [6] | selectivity ratio [9] | Activity [10] | selectivity ratio [11] | selectivity ratio [12] | selectivity ratio [13] | selectivity ratio [14] | MIC90 (Vibrio cholerae non-O1) | MIC90 (Pseudomonas aeruginosa) | further results
H-NGVQPKY-OH | <90% | > 200 µg/mL | > 200 µg/mL | <90% | > 200 µg/mL | <90% | > 200 µg/mL | > 200 µg/mL | <90% | > 200 µg/mL |  |  |  |  |  |  |  |  |  |  | growth inhibition (GI) [2]: <90%; growth inhibition (GI) (Pseudomonas aeruginosa): <90%
H-NGVQPKYKWWKWWKKWW-NH2 |  | 11 µg/mL | 11 µg/mL |  | 46 µg/mL |  | 23 µg/mL | 91 µg/mL |  | 23 µg/mL | 2 | 100% | 4 | Non-toxic | 0.5 | 4 | 1 | 2 |  |  | Activity (Escherichia coli [7]): Active; Activity (Escherichia coli [8]): 100%; Activity (RAW264.7): Non-toxic; Activity (Vero): Non-toxic
H-NGVQPKYKWWKWWKKWWW-NH2 |  | 11 µg/mL |  | <90% | > 91 µg/mL |  | 23 µg/mL |  |  | 23 µg/mL | 1 | 100% |  | Toxic |  | 2 | < 0.5 | 1 | inactive | inactive | Activity (Escherichia coli [7]): Active; Activity (Escherichia coli [8]): 100%; Activity (Salmonella typhi [15]): 100%
H-NGVQPKYRWWRWWRRWW-NH2 |  | 46 µg/mL | 46 µg/mL |  | 91 µg/mL |  | 23 µg/mL |  |  | 23 µg/mL | 2 | Active | 1 | Non-toxic |  | 1 | 0.5 | 2 |  | inactive | Activity [16]: Active; Activity (Salmonella typhi [17]): Active; Activity (Escherichia coli [18]): 100%; Activity (RAW264.7): Non-toxic; Activity (Vero): Non-toxic
H-NGVQPKYRWWRWWRRWW-OH |  | 46 µg/mL |  | <90% | > 91 µg/mL |  | 23 µg/mL |  | <90% | > 91 µg/mL | < 0.25 | Active |  | Toxic |  | 0.5 | < 0.25 | 1 | inactive | inactive | Activity [16]: Active; Activity (Salmonella typhi [17]): Active; Activity (Escherichia coli [18]): 100%; Activity (RAW264.7): Toxic; Activity (Vero): Toxic
H-NGVQPKYRWWRWWRRWWW-OH | <90% | > 91 µg/mL |  | <90% | > 91 µg/mL |  | 91 µg/mL |  | <90% | > 91 µg/mL | < 0.25 |  |  | Toxic |  | < 0.25 | < 0.25 | 0.25 | inactive | inactive | 
H-NGVQPKYRWWRWWRRWWWW-NH2 | <90% | > 91 µg/mL |  | <90% | > 91 µg/mL |  | 91 µg/mL | > 91 µg/mL | <90% | > 91 µg/mL | < 0.06 |  |  | Toxic | < 0.06 | < 0.06 | < 0.06 | 0.06 | inactive |  | growth inhibition (GI) (Pseudomonas aeruginosa): <90%
H-NGVQPWYKWWKWWKKWW-NH2 | <90% | > 91 µg/mL | 91 µg/mL | <90% | > 91 µg/mL |  | 91 µg/mL |  | <90% | > 91 µg/mL | < 0.06 |  | 0.06 | Toxic |  | < 0.06 | < 0.06 | 0.06 |  | inactive | 
H-RWWRWWRRWW-NH2 | <90% | > 91 µg/mL | 23 µg/mL | <90% | > 91 µg/mL | <90% | > 91 µg/mL | 46 µg/mL | <90% | > 91 µg/mL | < 0.02 |  | 0.08 | Toxic | 0.04 | < 0.02 | < 0.02 | < 0.02 |  |  | 
H-RWWRWWRRWWW-NH2 |  |  | > 91 µg/mL | <90% | > 91 µg/mL | <90% | > 91 µg/mL |  | <90% | > 91 µg/mL | < 0.02 |  | < 0.02 | Toxic |  |  | < 0.02 | < 0.02 |  | inactive | MIC90 (Escherichia coli [1]): inactive; growth inhibition (GI) [2]: <90%

— ChEMBL document CHEMBL2406905, “Improving the antibacterial activity and selectivity of an ultra short peptide by hydrophobic and hydrophilic amino acid stretches” (Bioorg Med Chem Lett, 2013)
